Reference: ChEMBL document CHEMBL1139170, “Synthesis of 3-[4'-(p-chlorophenyl)-thiazol-2'-yl]-2-[(substituted azetidinone/thiazolidinone)-aminomethyl]-6-bromoquinazolin-4-ones as anti-inflammatory agent” (Bioorg Med Chem, 2007)

Tested on: Rattus norvegicus
Assay: Antiinflammatory activity against carrageenan-induced hind paw oedema in Charles foster rat assessed as inhibition of paw oedema at 50 mg/kg, po after 1 hr
Type: functional
Set-up: scale not given: the % may be the effect or the level left
Settings: not given
Procedure, shortened: (§1)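 Charles-Foster albino rats of either sex, no pregnant females, 70–95 days old, 100–150 g. Oral dose of 25, 50 or 100 mg/kg given 1 h before carrageenan. Carrageenan was a fresh 1% suspension in 0.9% saline, 0.05 mL under the plantar aponeurosis of the right hind paw. Paw volume measured by plethysmometer before and 3 h after carrageenan. Result is percent inhibition of oedema.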

Row | SMILES | Activity [%]
1 | O=C1CSC(c2ccc(Cl)cc2)N1NCc1nc2ccc(Br)cc2c(=O)n1-c1nc(-c2ccc(Cl)cc2)cs1 (stereo not drawn) | 37.06
2 | O=C1C(Cl)C(c2ccc(Cl)cc2)N1NCc1nc2ccc(Br)cc2c(=O)n1-c1nc(-c2ccc(Cl)cc2)cs1 (stereo not drawn) | 33.07
3 | COc1ccc(/C=N/NCc2nc3ccc(Br)cc3c(=O)n2-c2nc(-c3ccc(Cl)cc3)cs2)cc1 | 23.29
4 | CN(C)c1ccc(/C=N/NCc2nc3ccc(Br)cc3c(=O)n2-c2nc(-c3ccc(Cl)cc3)cs2)cc1 | 17.88
5 | O=c1c2cc(Br)ccc2nc(CN/N=C/c2ccccc2)n1-c1nc(-c2ccc(Cl)cc2)cs1 | 18.75
6 | O=C1C(Cl)C(c2ccccc2Cl)N1NCc1nc2ccc(Br)cc2c(=O)n1-c1nc(-c2ccc(Cl)cc2)cs1 (stereo not drawn) | 34.21
7 | CN(C)c1ccc(C2C(Cl)C(=O)N2NCc2nc3ccc(Br)cc3c(=O)n2-c2nc(-c3ccc(Cl)cc3)cs2)cc1 (stereo not drawn) | 28.55
8 | O=C1CSC(c2ccccc2)N1NCc1nc2ccc(Br)cc2c(=O)n1-c1nc(-c2ccc(Cl)cc2)cs1 (stereo not drawn) | 33.88
9 | O=C1CSC(c2ccc(O)cc2)N1NCc1nc2ccc(Br)cc2c(=O)n1-c1nc(-c2ccc(Cl)cc2)cs1 (stereo not drawn) | 35.13
10 | Cc1ccc(C2SCC(=O)N2NCc2nc3ccc(Br)cc3c(=O)n2-c2nc(-c3ccc(Cl)cc3)cs2)cc1 (stereo not drawn) | 34.25
11 | O=C1C(Cl)C(c2ccccc2)N1NCc1nc2ccc(Br)cc2c(=O)n1-c1nc(-c2ccc(Cl)cc2)cs1 (stereo not drawn) | 29.16
12 | CN(C)c1ccc(C2SCC(=O)N2NCc2nc3ccc(Br)cc3c(=O)n2-c2nc(-c3ccc(Cl)cc3)cs2)cc1 (stereo not drawn) | 32.89
13 | CCCCC1C(=O)N(c2ccccc2)N(c2ccccc2)C1=O [PHENYLBUTAZONE] | 38.9

Tested on: Rattus norvegicus
Assay: Antiinflammatory activity against carrageenan-induced hind paw oedema in Charles foster rat assessed as inhibition of paw oedema at 25 mg/kg, po after 1 hr
Type: functional
Set-up: scale not given: the % may be the effect or the level left
Settings: not given
Procedure, shortened: as §1

Row | SMILES | Activity [%]
14 | CCCCC1C(=O)N(c2ccccc2)N(c2ccccc2)C1=O [PHENYLBUTAZONE] | 18.46

Tested on: Rattus norvegicus
Assay: Antiinflammatory activity against carrageenan-induced hind paw oedema in Charles foster rat assessed as inhibition of paw oedema at 100 mg/kg, po after 1 hr
Type: functional
Set-up: scale not given: the % may be the effect or the level left
Settings: not given
Procedure, shortened: as §1

Row | SMILES | Activity [%]
15 | CCCCC1C(=O)N(c2ccccc2)N(c2ccccc2)C1=O [PHENYLBUTAZONE] | 66.58

Tested on: Mus musculus
Assay: Analgesic activity in Albino mouse assessed as number of acetic acid-induced writhing at 50 mg/kg, po after 30 min
Type: functional
Settings: not given

Row | SMILES | Activity [%]
16 | O=C1CSC(c2ccc(Cl)cc2)N1NCc1nc2ccc(Br)cc2c(=O)n1-c1nc(-c2ccc(Cl)cc2)cs1 (stereo not drawn) | 36.26
17 | O=C1C(Cl)C(c2ccc(Cl)cc2)N1NCc1nc2ccc(Br)cc2c(=O)n1-c1nc(-c2ccc(Cl)cc2)cs1 (stereo not drawn) | 32.62
18 | COc1ccc(/C=N/NCc2nc3ccc(Br)cc3c(=O)n2-c2nc(-c3ccc(Cl)cc3)cs2)cc1 | 21.69
19 | CN(C)c1ccc(/C=N/NCc2nc3ccc(Br)cc3c(=O)n2-c2nc(-c3ccc(Cl)cc3)cs2)cc1 | 16.84
20 | O=c1c2cc(Br)ccc2nc(CN/N=C/c2ccccc2)n1-c1nc(-c2ccc(Cl)cc2)cs1 | 17.12
21 | O=C1C(Cl)C(c2ccccc2Cl)N1NCc1nc2ccc(Br)cc2c(=O)n1-c1nc(-c2ccc(Cl)cc2)cs1 (stereo not drawn) | 34.11
22 | CN(C)c1ccc(C2C(Cl)C(=O)N2NCc2nc3ccc(Br)cc3c(=O)n2-c2nc(-c3ccc(Cl)cc3)cs2)cc1 (stereo not drawn) | 27.35
23 | O=C1CSC(c2ccccc2)N1NCc1nc2ccc(Br)cc2c(=O)n1-c1nc(-c2ccc(Cl)cc2)cs1 (stereo not drawn) | 32.45
24 | O=C1CSC(c2ccc(O)cc2)N1NCc1nc2ccc(Br)cc2c(=O)n1-c1nc(-c2ccc(Cl)cc2)cs1 (stereo not drawn) | 33
25 | Cc1ccc(C2SCC(=O)N2NCc2nc3ccc(Br)cc3c(=O)n2-c2nc(-c3ccc(Cl)cc3)cs2)cc1 (stereo not drawn) | 32.87
26 | O=C1C(Cl)C(c2ccccc2)N1NCc1nc2ccc(Br)cc2c(=O)n1-c1nc(-c2ccc(Cl)cc2)cs1 (stereo not drawn) | 28.59
27 | CN(C)c1ccc(C2SCC(=O)N2NCc2nc3ccc(Br)cc3c(=O)n2-c2nc(-c3ccc(Cl)cc3)cs2)cc1 (stereo not drawn) | 28.76
28 | CCCCC1C(=O)N(c2ccccc2)N(c2ccccc2)C1=O [PHENYLBUTAZONE] | 36.5

Tested on: Mus musculus
Assay: Analgesic activity in Albino mouse assessed as number of acetic acid-induced writhing at 25 mg/kg, po after 30 min
Type: functional
Settings: not given

Row | SMILES | Activity [%]
29 | CCCCC1C(=O)N(c2ccccc2)N(c2ccccc2)C1=O [PHENYLBUTAZONE] | 16.3

Tested on: Mus musculus
Assay: Analgesic activity in Albino mouse assessed as number of acetic acid-induced writhing at 100 mg/kg, po after 30 min
Type: functional
Settings: not given

Row | SMILES | Activity [%]
30 | CCCCC1C(=O)N(c2ccccc2)N(c2ccccc2)C1=O [PHENYLBUTAZONE] | 60.23

Species: Rattus norvegicus
Assay: Ulcerogenic activity in 24 hrs fasted Charles foster rat
Type: functional
Settings: not given
Procedure, shortened: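 Albino rats fasted 24 h, then given compound. Killed 8 h after dosing. Stomach and small intestine examined for hyperaemia, epithelial shedding, petechial or frank haemorrhage, and erosion or ulceration with or without perforation. Any one of these counted as ulcerogenic. Route reported as i.p. for the UD50.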

Row | SMILES | UD50 [mg/kg]
31 | CCCCC1C(=O)N(c2ccccc2)N(c2ccccc2)C1=O [PHENYLBUTAZONE] | 66.6

Tested on: not listed separately
Assay: Acute toxicity in albino mouse assessed as percent mortality after 24 hrs
Type: organism-based
Settings: in vivo, read-out: ALD50

Row | SMILES | LD50 at 24 h [mg/kg]
32 | O=C1CSC(c2ccc(Cl)cc2)N1NCc1nc2ccc(Br)cc2c(=O)n1-c1nc(-c2ccc(Cl)cc2)cs1 (stereo not drawn) | > 1000
33 | O=C1C(Cl)C(c2ccc(Cl)cc2)N1NCc1nc2ccc(Br)cc2c(=O)n1-c1nc(-c2ccc(Cl)cc2)cs1 (stereo not drawn) | > 1000
34 | COc1ccc(/C=N/NCc2nc3ccc(Br)cc3c(=O)n2-c2nc(-c3ccc(Cl)cc3)cs2)cc1 | > 1000
35 | CN(C)c1ccc(/C=N/NCc2nc3ccc(Br)cc3c(=O)n2-c2nc(-c3ccc(Cl)cc3)cs2)cc1 | > 1000
36 | O=c1c2cc(Br)ccc2nc(CN/N=C/c2ccccc2)n1-c1nc(-c2ccc(Cl)cc2)cs1 | > 1000
37 | O=C1C(Cl)C(c2ccccc2Cl)N1NCc1nc2ccc(Br)cc2c(=O)n1-c1nc(-c2ccc(Cl)cc2)cs1 (stereo not drawn) | > 1000
38 | CN(C)c1ccc(C2C(Cl)C(=O)N2NCc2nc3ccc(Br)cc3c(=O)n2-c2nc(-c3ccc(Cl)cc3)cs2)cc1 (stereo not drawn) | > 1000
39 | O=C1CSC(c2ccccc2)N1NCc1nc2ccc(Br)cc2c(=O)n1-c1nc(-c2ccc(Cl)cc2)cs1 (stereo not drawn) | > 1000
40 | O=C1CSC(c2ccc(O)cc2)N1NCc1nc2ccc(Br)cc2c(=O)n1-c1nc(-c2ccc(Cl)cc2)cs1 (stereo not drawn) | > 1000
41 | Cc1ccc(C2SCC(=O)N2NCc2nc3ccc(Br)cc3c(=O)n2-c2nc(-c3ccc(Cl)cc3)cs2)cc1 (stereo not drawn) | > 1000
42 | O=C1C(Cl)C(c2ccccc2)N1NCc1nc2ccc(Br)cc2c(=O)n1-c1nc(-c2ccc(Cl)cc2)cs1 (stereo not drawn) | > 1000
43 | CN(C)c1ccc(C2SCC(=O)N2NCc2nc3ccc(Br)cc3c(=O)n2-c2nc(-c3ccc(Cl)cc3)cs2)cc1 (stereo not drawn) | > 1000
